In assay [1] the target is Histone deacetylase 2 (Homo sapiens, UniProt Q92769). As to the kind of experiment: Inhibition of full length C-terminal FLAG-tagged human HDAC2 expressed in baculovirus infected Sf9 insect cells using BPS HDAC substrate 3 after 30 mins by fluorescence assay. The method, boiled down:
(§1)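 Run by a contract lab. Compound incubated with HDAC enzyme, HDAC substrate, BSA and HDAC buffer, in duplicate, at 37 °C for 30 min. Quenched with HDAC developer, then 15 min at room temperature. Percent activity = (F−Fb)/(Ft−Fb), using blank and solvent-control wells. IC50 from curve fitting.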

For assay [2], the target named is Histone deacetylase 1 (Homo sapiens, UniProt Q13547). As to the kind of experiment: Inhibition of recombinant full length C-terminal His/FLAG-tagged human HDAC1 expressed in baculovirus infected Sf9 insect cells using BPS HDAC substrate 3 after 30 mins by fluorescence assay. The gist of the method: as §1
Histone deacetylase 1, sequence (Q13547 whole entry): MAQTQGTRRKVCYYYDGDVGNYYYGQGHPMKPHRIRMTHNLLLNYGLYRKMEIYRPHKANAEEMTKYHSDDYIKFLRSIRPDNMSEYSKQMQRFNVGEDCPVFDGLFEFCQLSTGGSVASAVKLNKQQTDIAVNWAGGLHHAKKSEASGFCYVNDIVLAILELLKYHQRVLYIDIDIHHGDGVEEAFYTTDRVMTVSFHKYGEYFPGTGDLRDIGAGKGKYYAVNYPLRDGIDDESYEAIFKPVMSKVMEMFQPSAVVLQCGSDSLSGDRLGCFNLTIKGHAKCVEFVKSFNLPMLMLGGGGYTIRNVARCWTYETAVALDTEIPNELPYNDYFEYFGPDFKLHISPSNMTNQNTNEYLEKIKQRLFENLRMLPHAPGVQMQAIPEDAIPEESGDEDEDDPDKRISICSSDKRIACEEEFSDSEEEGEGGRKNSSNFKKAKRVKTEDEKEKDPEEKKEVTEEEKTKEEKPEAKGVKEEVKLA
Assay [3] concerns HCT-116. As to the kind of experiment: Cytotoxicity against human HCT116 cells assessed as reduction in cell viability after 48 hrs by MTT assay. The assay is classed as functional, cell-based. Conditions: HCT-116, 48 h. The method, boiled down:
(§2)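 Cells grown in DMEM with 10% FBS, 37 °C, 5% CO2; 1 × 10^4 cells per well plated and left 24 h, then exposed to a range of compound concentrations or vehicle (1% EtOH) for 48 h. Viability read by MTT.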
On the technique in general: Formazan colour is commonly taken as a measure of viable cells.

For assay [4], the species on record is Homo sapiens. As to the kind of experiment: Inhibition of class 1 HDAC in human HCT116 cells assessed as hyperacetylation of histone H3 (Lys9/14) measured at 8 hrs post treatment by immunoblot analysis. It is filed as cell-based. The method, boiled down:
(§3)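 Cells in DMEM/10% FBS; 4 × 10^5 cells seeded in 60-mm dishes overnight, then treated for 8 h with 0–10 μM (final) compound or vehicle (1% EtOH). Whole-cell lysates loaded at equal protein (BCA), run on SDS-PAGE, blotted to PVDF and probed with anti-acetyl histone H3 (Lys9/14); β-actin also probed. Chemiluminescent detection.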
A general note: In western blotting, separated proteins are transferred to a membrane and probed.

Assay [5] concerns the target T1, Histone deacetylase 8 (Homo sapiens, UniProt Q9BY41).
T1 sequence (Q9BY41 whole entry): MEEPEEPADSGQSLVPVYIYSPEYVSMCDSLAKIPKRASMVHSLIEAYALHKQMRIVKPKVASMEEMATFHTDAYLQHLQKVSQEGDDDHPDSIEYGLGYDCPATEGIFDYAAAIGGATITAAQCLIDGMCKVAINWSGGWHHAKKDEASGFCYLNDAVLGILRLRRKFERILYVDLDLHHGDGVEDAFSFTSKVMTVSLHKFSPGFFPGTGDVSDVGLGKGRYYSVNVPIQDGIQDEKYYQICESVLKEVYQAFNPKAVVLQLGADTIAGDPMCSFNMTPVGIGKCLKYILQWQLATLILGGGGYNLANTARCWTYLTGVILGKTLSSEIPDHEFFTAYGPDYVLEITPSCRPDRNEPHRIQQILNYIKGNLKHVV
In words: Inhibition of full length C-terminal His-tagged human HDAC8 expressed in baculovirus infected Sf9 insect cells using BPS HDAC class 2a substrate after 30 mins by fluorescence assay. The gist of the method:
as §1

Assay [6] concerns MDA-MB-231. As to the kind of experiment: Cytotoxicity against human MDA-MB-231 cells assessed as reduction in cell viability after 48 hrs by MTT assay. The assay is classed as functional, cell-based. The settings on record: MDA-MB-231, 48 h. The gist of the method:
as §2

Assay [7] addresses Histone deacetylase 5 (Homo sapiens) (UniProt Q9UQL6). In words: Inhibition of full length N-terminal GST-tagged human HDAC5 expressed in baculovirus infected Sf9 insect cells using BPS HDAC class 2a substrate at 10 uM after 30 mins by fluorescence assay relative to control. The gist of the method:
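Run by a contract lab. Compound incubated with HDAC enzyme, substrate, bovine serum albumin and HDAC buffer in duplicate for 30 min at 37 °C. Quenched with HDAC developer, 15 min at room temperature, fluorescence read at ex 360/em 460 nm. Activity taken as (F−Fb)/(Ft−Fb) against blank and solvent control wells; IC50 from curve fitting.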

The target of assay [8] is T2, Polyamine deacetylase HDAC10 (Homo sapiens, UniProt Q969S8).
T2 sequence (Q969S8 whole entry): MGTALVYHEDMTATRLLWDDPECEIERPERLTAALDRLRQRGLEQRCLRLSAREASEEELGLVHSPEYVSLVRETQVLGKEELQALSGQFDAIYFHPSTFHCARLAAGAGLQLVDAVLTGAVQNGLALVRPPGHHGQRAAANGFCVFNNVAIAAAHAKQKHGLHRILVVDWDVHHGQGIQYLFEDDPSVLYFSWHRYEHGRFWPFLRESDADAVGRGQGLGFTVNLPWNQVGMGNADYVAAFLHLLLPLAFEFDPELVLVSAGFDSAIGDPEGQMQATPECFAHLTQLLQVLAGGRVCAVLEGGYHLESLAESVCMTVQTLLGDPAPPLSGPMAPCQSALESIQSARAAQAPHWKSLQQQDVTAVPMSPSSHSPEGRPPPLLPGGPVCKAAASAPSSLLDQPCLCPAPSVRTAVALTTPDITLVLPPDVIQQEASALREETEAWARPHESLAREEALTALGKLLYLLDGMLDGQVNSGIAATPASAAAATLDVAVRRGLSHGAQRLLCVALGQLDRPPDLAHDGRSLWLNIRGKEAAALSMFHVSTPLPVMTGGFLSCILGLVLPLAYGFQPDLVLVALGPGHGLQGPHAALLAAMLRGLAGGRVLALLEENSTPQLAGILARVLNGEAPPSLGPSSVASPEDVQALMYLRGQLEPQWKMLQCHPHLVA
In words: Inhibition of N-terminal GST-tagged/C-terminal His-tagged human HDAC10 (1 to 481 residues) expressed in baculovirus infected Sf9 insect cells using BPS HDAC substrate 3 after 30 mins by fluorescence assay. The gist of the method: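 Run by a contract lab. Compound incubated with HDAC enzyme, HDAC substrate, BSA and HDAC buffer, in duplicate, at 37 °C for 30 min. Quenched with HDAC developer, then 15 min at room temperature. Fluorescence read at ex 360/em 460 nm. Percent activity = (F−Fb)/(Ft−Fb), using blank and solvent-control wells. IC50 from curve fitting.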

The target in assay [9] is Histone deacetylase 3/Nuclear receptor corepressor 2 (HDAC3/NCoR2) (Homo sapiens, UniProt O15379). As to the kind of experiment: Inhibition of full length human C-terminal His-tagged HDAC3/N-terminal GST-tagged NCOR2 (395 to 489 residues) expressed in baculovirus infected Sf9 insect cells using BPS HDAC substrate 3 after 30 mins by fluorescence assay. The method, boiled down:
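Run by a contract lab. Compound incubated with HDAC enzyme, substrate, bovine serum albumin and HDAC buffer in duplicate for 30 min at 37 °C. Activity taken as (F−Fb)/(Ft−Fb) against blank and solvent control wells; IC50 from curve fitting.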

The species named for assay [10] is Homo sapiens. In words: Inhibition of class 1 HDAC in human MDA-MB-231 cells assessed as hyperacetylation of histone H3 (Lys9/14) measured at 8 hrs post treatment by immunoblot analysis. The assay is classed as cell-based. The method, boiled down: as §3

Results on two molecules are retold here after ChEMBL document CHEMBL4020727, “Synthesis and biological evaluation of largazole zinc-binding group analogs” (Bioorg Med Chem, 2017).

Histone deacetylase 2, sequence (Q92769 whole entry): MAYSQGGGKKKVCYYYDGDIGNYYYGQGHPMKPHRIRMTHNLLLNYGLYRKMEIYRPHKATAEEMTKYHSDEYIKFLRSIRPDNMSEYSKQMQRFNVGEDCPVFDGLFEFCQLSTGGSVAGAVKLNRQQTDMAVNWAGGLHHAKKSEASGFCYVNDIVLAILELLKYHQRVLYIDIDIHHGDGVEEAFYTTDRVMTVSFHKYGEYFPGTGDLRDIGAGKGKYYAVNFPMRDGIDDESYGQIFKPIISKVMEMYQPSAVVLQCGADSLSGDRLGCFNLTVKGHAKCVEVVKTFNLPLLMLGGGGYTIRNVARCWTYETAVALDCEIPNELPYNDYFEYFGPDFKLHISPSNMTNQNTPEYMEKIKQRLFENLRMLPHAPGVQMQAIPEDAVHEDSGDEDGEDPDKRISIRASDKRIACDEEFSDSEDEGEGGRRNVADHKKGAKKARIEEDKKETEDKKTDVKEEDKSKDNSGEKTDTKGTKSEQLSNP
Histone deacetylase 3/Nuclear receptor corepressor 2 (HDAC3/NCoR2), sequence (O15379 whole entry, the tested form may be a part): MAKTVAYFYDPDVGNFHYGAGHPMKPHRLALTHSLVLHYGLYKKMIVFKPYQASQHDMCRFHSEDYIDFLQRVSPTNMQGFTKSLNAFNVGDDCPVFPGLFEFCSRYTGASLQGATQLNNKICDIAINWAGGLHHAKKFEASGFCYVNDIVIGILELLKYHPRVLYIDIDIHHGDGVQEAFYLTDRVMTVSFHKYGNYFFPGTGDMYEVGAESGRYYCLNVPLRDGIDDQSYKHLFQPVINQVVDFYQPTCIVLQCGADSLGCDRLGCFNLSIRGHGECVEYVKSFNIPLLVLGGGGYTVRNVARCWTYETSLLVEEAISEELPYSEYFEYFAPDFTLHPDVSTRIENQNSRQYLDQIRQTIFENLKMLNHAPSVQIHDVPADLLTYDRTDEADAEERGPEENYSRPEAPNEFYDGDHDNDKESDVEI
Histone deacetylase 3/Nuclear receptor corepressor 2 (HDAC3/NCoR2), sequence (Q9Y618 whole entry, further chain, the tested form may be a part): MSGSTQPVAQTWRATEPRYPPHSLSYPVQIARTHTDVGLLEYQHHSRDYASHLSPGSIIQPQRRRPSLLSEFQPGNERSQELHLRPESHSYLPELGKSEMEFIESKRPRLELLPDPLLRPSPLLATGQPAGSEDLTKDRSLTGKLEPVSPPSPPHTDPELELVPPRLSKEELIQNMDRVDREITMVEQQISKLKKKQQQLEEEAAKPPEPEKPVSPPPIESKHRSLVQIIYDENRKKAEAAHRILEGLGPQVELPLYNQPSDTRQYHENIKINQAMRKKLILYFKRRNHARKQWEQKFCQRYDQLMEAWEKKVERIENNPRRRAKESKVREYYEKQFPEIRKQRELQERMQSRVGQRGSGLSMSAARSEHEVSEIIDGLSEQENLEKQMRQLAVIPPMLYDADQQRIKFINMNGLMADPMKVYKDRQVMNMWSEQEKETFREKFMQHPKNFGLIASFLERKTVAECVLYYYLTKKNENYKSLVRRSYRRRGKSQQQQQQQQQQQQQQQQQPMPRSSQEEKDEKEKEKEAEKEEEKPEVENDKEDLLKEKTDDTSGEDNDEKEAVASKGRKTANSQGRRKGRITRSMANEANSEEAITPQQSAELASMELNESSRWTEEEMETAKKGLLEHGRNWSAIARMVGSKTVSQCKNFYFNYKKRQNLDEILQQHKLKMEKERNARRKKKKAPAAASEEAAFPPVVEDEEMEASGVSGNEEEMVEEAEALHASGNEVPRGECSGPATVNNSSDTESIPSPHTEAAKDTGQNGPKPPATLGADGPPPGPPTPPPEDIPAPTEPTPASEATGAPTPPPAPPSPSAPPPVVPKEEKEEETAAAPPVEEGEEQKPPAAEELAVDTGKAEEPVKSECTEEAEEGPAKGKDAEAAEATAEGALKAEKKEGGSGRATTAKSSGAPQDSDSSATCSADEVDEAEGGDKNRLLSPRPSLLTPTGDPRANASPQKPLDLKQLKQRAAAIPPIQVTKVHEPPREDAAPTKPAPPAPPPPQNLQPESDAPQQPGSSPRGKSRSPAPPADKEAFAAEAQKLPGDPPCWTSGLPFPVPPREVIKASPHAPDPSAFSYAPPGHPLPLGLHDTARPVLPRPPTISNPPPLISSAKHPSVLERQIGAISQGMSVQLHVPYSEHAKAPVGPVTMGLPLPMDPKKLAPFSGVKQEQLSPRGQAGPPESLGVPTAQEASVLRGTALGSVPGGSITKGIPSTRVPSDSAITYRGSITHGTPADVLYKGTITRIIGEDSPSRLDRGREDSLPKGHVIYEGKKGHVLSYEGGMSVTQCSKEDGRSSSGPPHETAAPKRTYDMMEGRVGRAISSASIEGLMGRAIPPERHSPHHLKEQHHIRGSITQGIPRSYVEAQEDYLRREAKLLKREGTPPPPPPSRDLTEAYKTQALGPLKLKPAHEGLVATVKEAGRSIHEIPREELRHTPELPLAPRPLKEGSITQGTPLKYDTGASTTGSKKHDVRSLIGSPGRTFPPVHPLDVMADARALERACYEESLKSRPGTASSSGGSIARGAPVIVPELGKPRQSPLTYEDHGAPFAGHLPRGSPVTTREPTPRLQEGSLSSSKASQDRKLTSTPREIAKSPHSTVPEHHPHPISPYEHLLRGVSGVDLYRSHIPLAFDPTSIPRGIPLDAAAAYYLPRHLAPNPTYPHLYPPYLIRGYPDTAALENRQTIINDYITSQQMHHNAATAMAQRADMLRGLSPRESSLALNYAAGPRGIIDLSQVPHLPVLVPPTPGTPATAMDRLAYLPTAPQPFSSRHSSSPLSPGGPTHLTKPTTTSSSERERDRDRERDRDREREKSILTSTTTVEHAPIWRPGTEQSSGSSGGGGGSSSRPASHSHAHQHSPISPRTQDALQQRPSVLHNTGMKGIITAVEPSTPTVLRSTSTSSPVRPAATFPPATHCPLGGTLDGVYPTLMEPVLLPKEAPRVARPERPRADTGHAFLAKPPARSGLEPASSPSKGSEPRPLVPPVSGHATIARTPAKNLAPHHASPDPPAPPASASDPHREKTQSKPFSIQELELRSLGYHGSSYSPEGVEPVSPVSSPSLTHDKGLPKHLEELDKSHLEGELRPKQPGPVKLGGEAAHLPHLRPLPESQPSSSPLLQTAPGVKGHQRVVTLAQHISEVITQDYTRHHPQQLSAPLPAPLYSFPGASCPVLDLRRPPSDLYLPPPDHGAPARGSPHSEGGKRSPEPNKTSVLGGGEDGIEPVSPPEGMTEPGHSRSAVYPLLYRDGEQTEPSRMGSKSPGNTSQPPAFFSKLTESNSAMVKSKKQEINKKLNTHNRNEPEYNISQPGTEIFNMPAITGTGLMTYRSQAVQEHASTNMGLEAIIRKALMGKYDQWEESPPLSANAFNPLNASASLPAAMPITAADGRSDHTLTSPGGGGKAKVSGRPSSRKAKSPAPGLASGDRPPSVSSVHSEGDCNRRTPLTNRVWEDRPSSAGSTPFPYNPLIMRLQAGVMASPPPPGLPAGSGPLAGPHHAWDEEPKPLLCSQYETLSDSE
Histone deacetylase 5 (Homo sapiens), sequence (Q9UQL6 whole entry): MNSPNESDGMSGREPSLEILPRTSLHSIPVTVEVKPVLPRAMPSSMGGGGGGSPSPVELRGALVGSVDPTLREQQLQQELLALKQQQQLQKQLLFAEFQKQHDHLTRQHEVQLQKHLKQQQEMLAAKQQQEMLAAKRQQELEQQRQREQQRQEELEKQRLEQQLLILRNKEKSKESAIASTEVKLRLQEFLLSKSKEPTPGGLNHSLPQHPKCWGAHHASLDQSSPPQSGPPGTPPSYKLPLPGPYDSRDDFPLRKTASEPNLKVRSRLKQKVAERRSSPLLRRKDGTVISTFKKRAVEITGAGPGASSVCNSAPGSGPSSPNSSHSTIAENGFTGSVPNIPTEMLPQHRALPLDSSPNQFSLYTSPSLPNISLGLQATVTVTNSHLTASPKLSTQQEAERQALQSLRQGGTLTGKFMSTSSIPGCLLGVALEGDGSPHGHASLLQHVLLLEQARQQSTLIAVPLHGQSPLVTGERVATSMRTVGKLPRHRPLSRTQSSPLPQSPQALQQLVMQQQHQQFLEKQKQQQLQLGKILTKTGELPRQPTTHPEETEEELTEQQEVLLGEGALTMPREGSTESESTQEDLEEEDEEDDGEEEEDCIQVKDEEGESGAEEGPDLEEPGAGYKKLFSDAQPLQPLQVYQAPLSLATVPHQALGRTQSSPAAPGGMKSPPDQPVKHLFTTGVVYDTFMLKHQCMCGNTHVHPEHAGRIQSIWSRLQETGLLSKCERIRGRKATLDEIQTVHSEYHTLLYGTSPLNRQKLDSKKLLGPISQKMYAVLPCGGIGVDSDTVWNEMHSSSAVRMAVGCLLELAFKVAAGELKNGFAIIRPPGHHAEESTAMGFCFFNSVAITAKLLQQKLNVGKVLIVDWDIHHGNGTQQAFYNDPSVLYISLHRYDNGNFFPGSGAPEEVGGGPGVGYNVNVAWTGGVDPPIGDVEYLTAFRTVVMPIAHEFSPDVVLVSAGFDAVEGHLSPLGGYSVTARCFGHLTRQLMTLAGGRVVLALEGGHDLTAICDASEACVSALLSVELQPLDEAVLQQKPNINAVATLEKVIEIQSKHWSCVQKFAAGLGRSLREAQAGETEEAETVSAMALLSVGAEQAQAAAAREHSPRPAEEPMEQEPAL

One may read the IC50 as the concentration that inhibits the measured activity by half. By inhibition is commonly meant the drop in the measured response relative to a control, in per cent. Take `CC(C)[C@@H]1NC(=O)[C@]2(C)CSC(=N2)c2csc(n2)CNC(=O)C[C@@H](/C=C/CCSCCS)OC1=O`: the IC50 in assay [1] was 90 nM; in [2], 40 nM; in assay [3] it was 1500 nM; in assay [5], 9600 nM; in [6], 480 nM; in [8], 3.6 nM. In assay [9], this molecule had an IC50 of 43 nM. Besides, the inhibition result in [4] was “Dose-dependent effect”; in assay [7], 22%; in assay [10], “Dose-dependent effect”.

Turning to `CC(C)[C@@H]1NC(=O)[C@]2(C)CSC(=N2)c2csc(n2)CNC(=O)C[C@@H](/C=C/CCC(=O)NO)OC1=O`, the IC50 was determined as 69 nM in [1]; 26 nM in [2]; 3300 nM in assay [3]; 3500 nM in [5]; 497 nM in assay [6]; 21 nM in assay [8]. Also, 29 nM corresponded to half-maximal inhibition in assay [9] (IC50). Besides, the results for the inhibition result in [4], in [7] and in assay [10] were “Dose-dependent effect”, 21% and “Dose-dependent effect”, respectively.
